# About 1,500 (0.42%) of roughly 360,000 compounds were called active. The entries come from a sample that favours actives as a whole. Values without a mark were called inactive.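 Rule for the calls: active = inhibition above a per-plate cutoff of the control wells' mean inhibition plus 3 SD (cut at about 5.5% in these data); inactive = the rest.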
# Test system: methionyl-tRNA synthetase (Trypanosoma brucei brucei)
# Assay: T. brucei MetRS inhibitors, primary screen, biochemical, luminescence (AID 624268);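 note: 0% = DMSO wells median and 100% = median of wells with control inhibitor compound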
# Conditions: purified T. brucei MetRS, ATP depletion, Kinase-Glo luminescence; at 11.9 µM; active compounds read high
# In short: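 Material: parasite MetRS enzyme / Replication: singlicate, one well per compound / Signal: luminescence of leftover ATP / Schedule: 2 h aminoacylation at 25 °C after 15 min preincubation / Medium: HEPES-MgCl2-KCl buffer plus DTT, spermine, BSA, pyrophosphatase / Doses: 11.9 µM single point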
row,SMILES,inhibition
1,CCCn1c(SCC(=O)Nc2ccc(C)c(S(=O)(=O)N3CCOCC3)c2)n[nH]c1=O,-1.6%
2,COc1ccc(CCNC(=O)CCc2ccccc2O)cc1OC,-0.3%
3,O=C(Nc1ccc(S(=O)(=O)Nc2ncccn2)cc1)c1cncc(Br)c1,64.2% (active)
4,O=C(NCc1ccco1)c1sc2cccc(F)c2c1Cl,-1.04%
5,CCCCCCCC[n+]1cccc(C(=O)N2c3c(nc(N)[nH]c3=O)NC(C)C2C)c1 (stereo unspecified),14.2% (active)
6,CCNS(=O)(=O)c1ccc(NC(=O)c2cncc(Br)c2)cc1,-0.64%
7,CCCCc1nnc(NC(=O)CS(=O)(=O)Cc2ccccc2)s1,-0.35%
8,Cc1ccnc2nc(C(=O)OCC(=O)N(CC(C)C)CC(C)C)nn12,-0.19%
9,Cc1cc(O)c(NC(=O)c2ccc(C)c([N+](=O)[O-])c2)cc1C,-1.17%
10,COC(=O)CN1C(=S)N(c2ccccc2)C(=O)C1CC(=O)Nc1ccc(Cl)cc1 (stereo unspecified),12% (active)
11,Brc1ccc(-c2nn[nH]n2)cc1,0.2%
12,Cc1nn(C)c(Oc2ccc(Cl)cc2)c1C=O,-0.76%
13,CN(C)CCNC(=O)c1ccc(-c2cn3c(-c4ccc(Oc5ccccc5)cc4)cnc3cn2)cc1,0.12%
14,COC(=O)c1c(CCl)noc1C(=O)NC(C)C,-0.34%
15,CCCOn1c(-n2nc(C)cc2C)nc2ccccc2c1=O,-0.74%
16,O=C1COc2ccc(C(=O)COC(=O)C3CC(O)CN3S(=O)(=O)c3ccc(Cl)cc3)cc2N1 (stereo unspecified),0.64%
17,CCCCCn1nnnc1C1c2ccccc2C(=O)N1Cc1ccco1 (stereo unspecified),-0.27%
18,Cc1ccc(-c2csc(C(C#N)=C(O)CN3CCN(C(=O)c4ccco4)CC3)n2)cc1,-0.54%
19,CCOC(=O)C(=CNNc1ccsc1C(=O)OC)C(=O)OCC,0.74%
20,CCOC(=O)c1sc(NC(=O)CSc2nc(O)c(Cc3ccccc3)c(=O)[nH]2)nc1C,-1.03%
21,O=C(Nc1ccc(N2CCOCC2)cc1)c1cccc2c(-c3ccc(F)c(F)c3)coc12,-0.14%
22,O=Cc1c(NCCCN2CCCC2=O)c2ccccc2[nH]c1=O,-0.57%
23,Cc1ccc(-c2cnc(C(O)c3cc(Cl)cc(Cl)c3)[nH]2)cc1 (stereo unspecified),40.4% (active)
24,O=c1cnnc(Nc2ccccc2F)[nH]1,0.6%
25,NC(=O)c1ccc(-c2csnn2)cc1,-0.49%
26,Cc1ccc(NC(=O)C(C)c2cccc(C(=O)c3ccccc3)c2)cc1 (stereo unspecified),67.8% (active)
